Laboratory results reported in ChEMBL document CHEMBL4219031, “Identification and Characterization of Von Hippel-Lindau-Recruiting Proteolysis Targeting Chimeras (PROTACs) of TANK-Binding Kinase 1” (J Med Chem, 2018).
Active and inactive are the calls of the source. The rule behind the calls is not given here.

Assays:
[1] = molecular target: T1, Serine/threonine-protein kinase TBK1 (Homo sapiens, UniProt Q9UHD2); assay: Binding affinity to human full length wild-type TBK1 expressed in mammalian expression system
T1 sequence (Q9UHD2 whole entry): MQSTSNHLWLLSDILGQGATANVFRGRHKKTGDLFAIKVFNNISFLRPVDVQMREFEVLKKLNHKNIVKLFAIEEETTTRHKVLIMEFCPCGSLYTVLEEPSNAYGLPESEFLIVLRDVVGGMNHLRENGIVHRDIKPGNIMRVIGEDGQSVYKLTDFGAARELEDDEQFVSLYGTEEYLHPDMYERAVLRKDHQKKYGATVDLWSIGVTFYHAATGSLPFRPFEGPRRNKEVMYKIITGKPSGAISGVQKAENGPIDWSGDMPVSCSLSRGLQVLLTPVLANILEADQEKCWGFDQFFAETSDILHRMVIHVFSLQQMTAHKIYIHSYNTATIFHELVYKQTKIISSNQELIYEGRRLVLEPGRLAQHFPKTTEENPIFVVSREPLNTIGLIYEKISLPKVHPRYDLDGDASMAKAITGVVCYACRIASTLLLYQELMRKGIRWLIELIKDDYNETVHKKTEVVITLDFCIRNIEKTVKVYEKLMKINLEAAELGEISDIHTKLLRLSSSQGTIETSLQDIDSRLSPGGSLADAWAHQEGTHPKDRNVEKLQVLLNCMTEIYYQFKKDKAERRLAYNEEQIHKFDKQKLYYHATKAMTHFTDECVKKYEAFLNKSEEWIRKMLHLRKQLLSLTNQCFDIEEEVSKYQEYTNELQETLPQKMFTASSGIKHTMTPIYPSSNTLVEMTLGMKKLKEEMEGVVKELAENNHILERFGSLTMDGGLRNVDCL

[2] = molecular target: T2, von Hippel-Lindau disease tumor suppressor/Serine/threonine-protein kinase TBK1 (Homo sapiens, UniProt Q9UHD2+P40337); assay: Induction of VHL-mediated TBK1 degradation in human Panc02.13 cells after 16 hrs by Western blot method; type: cell-based
Summary of the method: (§1)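 For phospho-IRF3 read-out, TLR3 agonist Poly I:C added for the final 3 h. Cells lysed in RIPA buffer with protease/phosphatase inhibitors, lysates clarified at 16,000g, run on SDS-PAGE and immunoblotted for TBK1, pIRF3 and GAPDH.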
Target sequence in this assay (P40337 whole entry, one chain of several): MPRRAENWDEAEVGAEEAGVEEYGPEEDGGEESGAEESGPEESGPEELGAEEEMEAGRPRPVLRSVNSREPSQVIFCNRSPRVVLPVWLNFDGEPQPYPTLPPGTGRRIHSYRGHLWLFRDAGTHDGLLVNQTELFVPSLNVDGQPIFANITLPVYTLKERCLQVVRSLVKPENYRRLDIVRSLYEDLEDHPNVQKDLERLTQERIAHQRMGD

[3] = molecular target: T2, von Hippel-Lindau disease tumor suppressor/Serine/threonine-protein kinase TBK1; assay: Induction of VHL-mediated TBK1 degradation in human Panc02.13 cells at 1 uM after 16 hrs by Western blot method; type: cell-based
Summary of the method: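 Panc02.13 cells grown in RPMI-1640 with 15% FBS and 10 units/mL human recombinant insulin; compound exposure 16 h, with TLR3 agonist Poly I:C added for the final 3 h. Cells lysed in RIPA buffer with protease and phosphatase inhibitors, lysates clarified at 16,000g for 10 min, resolved by SDS-PAGE and immunoblotted for TBK1, with GAPDH as loading control.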
Target sequence in this assay (P40337 whole entry, looked up, one chain of several): as the sequence (P40337 whole entry, one chain of several) above

[4] = molecular target: T3, Serine/threonine-protein kinase TBK1 (Homo sapiens) (UniProt Q9UHD2); assay: Antagonist activity at TBK1 in human Panc02.13 cells assessed as decrease in Poly(I:C)-induced IRF3 phosphorylation preincubated for 16 hrs followed by Poly I:C addition measured after 3 hrs by Western blot method; type: cell-based
T3 sequence (whole entry): T1 sequence (Q9UHD2 whole entry)
Summary of the method: as §1, with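 “Panc02.13 cells grown in RPMI-1640 with 15% FBS and 10 units/mL human recombinant insulin, exposed to compound for 16 h. For” for “For”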

[5] = molecular target: von Hippel-Lindau disease tumor suppressor/Elongin-C/Elongin-B/HIF1A (Homo sapiens, UniProt P40337+Q15369+Q15370+Q16665); assay: Inhibition of His-tagged VHL/elongin B/elongin C (unknown origin) interaction with HIF1alpha preincubated for 10 mins followed by fluorescin labelled HIF1alpha peptide addition measured after 2 hrs by fluorescence polarization assay; type: protein-complex assay
Summary of the method: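 VHL coexpressed and copurified with Elongin B and C (VCB). Compound preincubated 10 min with VHL in 50 mM Tris pH 7.5, 200 mM NaCl, 2 mM DTT, 1% DMSO. Polarization converted to percent binding against control wells; IC50 from four-parameter fit.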

[6] = molecular target: T2, von Hippel-Lindau disease tumor suppressor/Serine/threonine-protein kinase TBK1; assay: Induction of VHL-mediated TBK1 degradation in human Panc02.13 cells at 0.1 to 1 uM after 16 hrs by Western blot method; type: cell-based
Summary of the method: as §1, with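 “Panc02.13 cells grown in RPMI-1640 with 15% FBS and 10 units/mL human recombinant insulin, exposed to compound for 16 h. For” for “For”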
Target sequence in this assay (P40337 whole entry, looked up, one chain of several): as the sequence (P40337 whole entry, one chain of several) above

[7] = molecular target: von Hippel-Lindau disease tumor suppressor/Inhibitor of nuclear factor kappa-B kinase subunit epsilon (Homo sapiens) (UniProt Q14164+P40337); assay: Induction of VHL-mediated IKKepsilon degradation in human Panc02.13 cells up to 3 uM after 16 hrs by Western blot method; type: cell-based
[8] = molecular target: T2, von Hippel-Lindau disease tumor suppressor/Serine/threonine-protein kinase TBK1; assay: Induction of VHL-mediated TBK1 degradation in human H23 cells harboring K-Ras mutant at 100 to 300 nM after 16 hrs by Western blot method; type: cell-based
Target sequence in this assay (P40337 whole entry, looked up, one chain of several): as the sequence (P40337 whole entry, one chain of several) above

[9] = molecular target: T2, von Hippel-Lindau disease tumor suppressor/Serine/threonine-protein kinase TBK1; assay: Induction of VHL-mediated TBK1 degradation in human Panc02.13 cells assessed as decrease in Poly(I:C)-induced in IRF3 phosphorylation at 100 nM preincubated for 16 hrs followed by Poly I:C addition measured after 3 hrs by Western blot method; type: cell-based
Summary of the method: as §1, with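 “Panc02.13 cells grown in RPMI-1640 with 15% FBS and 10 units/mL human recombinant insulin, exposed to compound for 16 h. For” for “For”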
Target sequence in this assay (P40337 whole entry, looked up, one chain of several): as the sequence (P40337 whole entry, one chain of several) above

[10] = molecular target: T2, von Hippel-Lindau disease tumor suppressor/Serine/threonine-protein kinase TBK1; assay: Induction of VHL-mediated TBK1 degradation in human Panc02.13 cells at 100 nM after 16 hrs in presence of proteosome inhibitor carfilzomib by Western blot method; type: cell-based
Summary of the method: as §1, with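 “Panc02.13 cells grown in RPMI-1640 with 15% FBS and 10 units/mL human recombinant insulin, exposed to compound for 16 h. For” for “For”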
Target sequence in this assay (P40337 whole entry, looked up, one chain of several): as the sequence (P40337 whole entry, one chain of several) above

[11] = molecular target: T2, von Hippel-Lindau disease tumor suppressor/Serine/threonine-protein kinase TBK1; assay: Induction of VHL-mediated TBK1 degradation in human H1792 cells harboring K-Ras mutant at 100 to 300 nM after 16 hrs by Western blot method; type: cell-based
Target sequence in this assay (P40337 whole entry, looked up, one chain of several): as the sequence (P40337 whole entry, one chain of several) above

[12] = molecular target: T2, von Hippel-Lindau disease tumor suppressor/Serine/threonine-protein kinase TBK1; assay: Induction of VHL-mediated TBK1 degradation in human A549 cells harboring K-Ras mutant at 100 nM after 16 hrs by Western blot method; type: cell-based
[13] = molecular target: T2, von Hippel-Lindau disease tumor suppressor/Serine/threonine-protein kinase TBK1; assay: Induction of VHL-mediated TBK1 degradation in human Panc02.13 cells at 100 nM after 16 hrs by Western blot method; type: cell-based
Summary of the method: as §1, with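 “Panc02.13 cells grown in RPMI-1640 with 15% FBS and 10 units/mL human recombinant insulin, exposed to compound for 16 h. For” for “For”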

[14] = molecular target: T2, von Hippel-Lindau disease tumor suppressor/Serine/threonine-protein kinase TBK1; assay: Induction of VHL-mediated TBK1 degradation in human Panc02.13 cells at 100 nM after 16 hrs in presence of (2S,4R)-1-((S)-2-acetamido-3,3-dimethylbutanoyl)-4-hydroxy-N-(4-(4-methylthiazol-5-yl)benzyl)pyrrolidine-2-carboxamide by Western blot method; type: cell-based
Summary of the method: as §1, with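 “Panc02.13 cells grown in RPMI-1640 with 15% FBS and 10 units/mL human recombinant insulin, exposed to compound for 16 h. For” for “For”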

[15] = molecular target: T2, von Hippel-Lindau disease tumor suppressor/Serine/threonine-protein kinase TBK1; assay: Induction of VHL-mediated TBK1 degradation in human H2110 cells harboring wild-type K-Ras at 100 to 300 nM after 16 hrs by Western blot method; type: cell-based
Homo sapiens = species on record: Homo sapiens; assay: Antiproliferative activity against human NCI-H2110 cells harboring wild-type K-Ras at 10 uM after 72 hrs by CellTiter-Glo assay; type: functional, cell-based
Summary of the method: (§2)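 Lung cancer lines seeded at 5000 cells/well; after 24 h, compound added as 3-fold dilutions (10 μM top final concentration, 0.1% DMSO final). Incubated 72 h, then viability read by CellTiter-Glo luminescence.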

A549 = assay: Antiproliferative activity against human A549 cells harboring K-Ras mutant at 10 uM after 72 hrs by CellTiter-Glo assay; type: functional, cell-based; summary of the method: as §2
[16] = molecular target: T2, von Hippel-Lindau disease tumor suppressor/Serine/threonine-protein kinase TBK1; assay: Induction of VHL-mediated TBK1 degradation in human HCC827 cells harboring wild-type K-Ras at 100 to 300 nM after 16 hrs by Western blot method; type: cell-based
[17] = molecular target: T2, von Hippel-Lindau disease tumor suppressor/Serine/threonine-protein kinase TBK1; assay: Induction of VHL-mediated TBK1 degradation in human Panc02.13 cells after 16 hrs by Western blot method relative to control; type: cell-based
Summary of the method: as §1, with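 “Panc02.13 cells grown in RPMI-1640 with 15% FBS and 10 units/mL human recombinant insulin, exposed to compound for 16 h. For” for “For”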

NCI-H1792 = assay: Antiproliferative activity against human NCI-H1792 cells harboring K-Ras mutant at 10 uM after 72 hrs by CellTiter-Glo assay; type: functional, cell-based; summary of the method: as §2
NCI-H23 = assay: Antiproliferative activity against human H23 cells harboring K-Ras mutant at 10 uM after 72 hrs by CellTiter-Glo assay; type: functional, cell-based; summary of the method: as §2
HCC827 = assay: Antiproliferative activity against human HCC827 cells harboring wild-type K-Ras at 10 uM after 72 hrs by CellTiter-Glo assay; type: functional, cell-based; summary of the method: as §2

Chain of von Hippel-Lindau disease tumor suppressor/Elongin-C/Elongin-B/HIF1A (P40337 whole entry, looked up): as the sequence (P40337 whole entry, one chain of several) above
Chain of von Hippel-Lindau disease tumor suppressor/Elongin-C/Elongin-B/HIF1A (Q15369 whole entry, looked up): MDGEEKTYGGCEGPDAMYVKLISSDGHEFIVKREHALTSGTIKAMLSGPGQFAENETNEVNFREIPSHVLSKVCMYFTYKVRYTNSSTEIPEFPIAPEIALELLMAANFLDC
Chain of von Hippel-Lindau disease tumor suppressor/Elongin-C/Elongin-B/HIF1A (Q15370 whole entry, looked up): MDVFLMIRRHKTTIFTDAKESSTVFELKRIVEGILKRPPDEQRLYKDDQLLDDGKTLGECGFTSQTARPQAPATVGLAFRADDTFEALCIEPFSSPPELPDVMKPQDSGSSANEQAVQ
Chain of von Hippel-Lindau disease tumor suppressor/Elongin-C/Elongin-B/HIF1A (Q16665 whole entry, looked up): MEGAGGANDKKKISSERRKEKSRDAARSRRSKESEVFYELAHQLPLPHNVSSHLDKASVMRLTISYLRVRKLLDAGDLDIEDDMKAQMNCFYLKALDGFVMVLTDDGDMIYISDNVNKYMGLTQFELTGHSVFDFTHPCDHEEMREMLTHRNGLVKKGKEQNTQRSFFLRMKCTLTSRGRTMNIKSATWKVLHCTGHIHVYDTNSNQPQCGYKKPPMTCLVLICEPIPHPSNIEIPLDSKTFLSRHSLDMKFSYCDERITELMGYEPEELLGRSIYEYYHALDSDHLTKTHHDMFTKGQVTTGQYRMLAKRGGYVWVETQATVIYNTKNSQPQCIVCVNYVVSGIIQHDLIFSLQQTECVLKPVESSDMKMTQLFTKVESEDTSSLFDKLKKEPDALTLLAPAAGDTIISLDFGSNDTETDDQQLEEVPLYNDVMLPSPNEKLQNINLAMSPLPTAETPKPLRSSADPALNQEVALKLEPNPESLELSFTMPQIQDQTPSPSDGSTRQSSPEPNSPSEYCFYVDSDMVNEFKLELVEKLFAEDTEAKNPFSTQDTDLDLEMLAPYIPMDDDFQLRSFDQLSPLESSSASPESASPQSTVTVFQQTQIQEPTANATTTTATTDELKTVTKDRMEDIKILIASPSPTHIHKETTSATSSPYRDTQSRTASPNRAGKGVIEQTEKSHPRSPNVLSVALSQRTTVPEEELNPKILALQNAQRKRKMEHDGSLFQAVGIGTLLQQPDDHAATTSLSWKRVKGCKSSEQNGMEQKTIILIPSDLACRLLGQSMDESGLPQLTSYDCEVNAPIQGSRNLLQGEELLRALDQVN
Chain of von Hippel-Lindau disease tumor suppressor/Inhibitor of nuclear factor kappa-B kinase subunit epsilon (Homo sapiens) (P40337 whole entry, looked up): as the sequence (P40337 whole entry, one chain of several) above
Chain of von Hippel-Lindau disease tumor suppressor/Inhibitor of nuclear factor kappa-B kinase subunit epsilon (Homo sapiens) (Q14164 whole entry, looked up): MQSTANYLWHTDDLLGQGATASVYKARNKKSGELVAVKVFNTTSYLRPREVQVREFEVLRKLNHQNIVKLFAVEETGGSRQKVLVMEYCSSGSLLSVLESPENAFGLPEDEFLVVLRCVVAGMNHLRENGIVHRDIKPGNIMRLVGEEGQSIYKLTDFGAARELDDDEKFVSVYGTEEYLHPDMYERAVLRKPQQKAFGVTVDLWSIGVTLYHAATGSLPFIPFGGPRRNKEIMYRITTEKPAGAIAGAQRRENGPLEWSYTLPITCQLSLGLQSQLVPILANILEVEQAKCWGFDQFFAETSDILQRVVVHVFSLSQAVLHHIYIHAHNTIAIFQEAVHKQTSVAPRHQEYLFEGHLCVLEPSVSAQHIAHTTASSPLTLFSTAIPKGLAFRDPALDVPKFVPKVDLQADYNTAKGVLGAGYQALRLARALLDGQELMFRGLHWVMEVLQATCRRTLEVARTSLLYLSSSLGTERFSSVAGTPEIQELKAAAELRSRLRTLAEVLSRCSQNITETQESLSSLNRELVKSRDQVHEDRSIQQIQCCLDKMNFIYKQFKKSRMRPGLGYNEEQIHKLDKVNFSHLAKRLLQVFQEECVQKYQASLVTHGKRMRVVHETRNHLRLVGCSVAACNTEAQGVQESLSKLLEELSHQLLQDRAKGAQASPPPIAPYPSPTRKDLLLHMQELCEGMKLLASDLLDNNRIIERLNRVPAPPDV

How did the Kd [1] turn out when CCOc1ccc(Nc2ncc(Br)c(NCCCN(C)C(=O)C3CCC3)n2)cc1 was run?
Its Kd is 1.3 nM.

And the DC50 [2]?
The DC50 was over 1000 nM.

And the Activity [3]?
The Activity was “inactive”.

For Cc1ncsc1-c1ccc(CNC(=O)[C@@H]2C[C@H](O)CN2C(=O)[C@@H](NC(=O)COCCCOCCCCOCCCOc2ccc(Nc3ncc(Br)c(NCCCN(C)C(=O)C4CCC4)n3)cc2)C(C)(C)C)cc1, which Kd [1] is on record?
The Kd was 5.9 nM.

And the inhibition [4]?
The inhibition was “Active”.

What about the IC50 [5] of the same molecule?
The IC50 was over 100000 nM.

And the Activity [6]?
The Activity was “inactive”.

With Cc1ncsc1-c1ccc(CNC(=O)[C@@H]2C[C@@H](O)CN2C(=O)[C@@H](NC(=O)COCCCOCCCCOCCCOc2ccc(Nc3ncc(Br)c(NCCCN(C)C(=O)C4CCC4)n3)cc2)C(C)(C)C)cc1 as the molecule, how does the Activity [7] read?
Its Activity is “inactive”.

What about the Activity [8] of the same molecule?
Its Activity is “Active”.

What about the IC50 [5] of the same molecule?
Its IC50 is 4900 nM.

And the Activity [9]?
The Activity was “Active”.

And the Activity [10]?
The Activity was “inactive”.

What about the DC50 [2] of the same molecule?
The DC50 was 9 to 12 nM.

And the Activity [11]?
The Activity was “Active”.

What about the Activity [12] of the same molecule?
The Activity was “Active”.

What about the Activity [13] of the same molecule?
Its Activity is “Active”.

What about the Activity [14] of the same molecule?
The Activity was “inactive”.

And the Activity [15]?
Its Activity is “Active”.

And the Activity (Homo sapiens)?
The Activity was “inactive”.

And the Activity (A549)?
Its Activity is “inactive”.

What about the Activity [16] of the same molecule?
The Activity was “Active”.

And the Emax [17]?
The Emax was 96%.

What about the Activity (NCI-H1792) of the same molecule?
Its Activity is “inactive”.

What about the Activity (NCI-H23) of the same molecule?
Its Activity is “inactive”.

And the Activity (HCC827)?
Its Activity is “inactive”.
